Only some compounds are listed: those with a hit (about 4.7% of all), similar ones and a draw of the others.
MrgX1 antagonist = antagonists of human MrgX1 receptor; MRGX1-HEK293 calcium flux, Fluo-4, BAM8-22 antagonism; active compounds read low; B-score at 10 µM; 310,000 tested, 1.3% active;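 active = calcium-response B-score plate-corrected more than 3 library SD below zero, starting fluorescence within 5 deviations, no agonist response on first addition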;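 also: peak minus trough fluorescence over baseline after final BAM8-22 challenge near maximal dose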
Target sequence (Q96LB2 whole entry, looked up): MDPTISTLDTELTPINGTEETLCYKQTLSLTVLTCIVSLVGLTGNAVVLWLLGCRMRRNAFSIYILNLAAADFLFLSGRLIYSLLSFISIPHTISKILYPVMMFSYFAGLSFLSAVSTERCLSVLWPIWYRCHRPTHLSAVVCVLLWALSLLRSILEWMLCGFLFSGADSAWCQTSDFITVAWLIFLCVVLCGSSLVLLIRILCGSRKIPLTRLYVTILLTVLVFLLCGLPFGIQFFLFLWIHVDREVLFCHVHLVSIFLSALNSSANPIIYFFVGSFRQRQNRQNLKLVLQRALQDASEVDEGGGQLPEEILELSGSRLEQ
MrgX1 allo act = human MrgX1 positive allosteric modulation, primary screen; Q96LB2; MrgX1-HEK293, Fluo-4 calcium flux, FDSS; active compounds read high; B-score at 10 µM; 310,000 tested, 0.63% active; AID 588675;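 active = plate-corrected calcium response at least 3 library SD above typical, normal starting fluorescence, not activating the receptor alone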;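 also: compound read alongside a low EC10 to EC30 dose of BAM8-22 agonist; peak minus trough fluorescence over baseline measured at the second addition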
RGS4 act = potentiators or activators of RGS4; HEK293 M3R/inducible RGS4, carbachol calcium flux Fluo4; active compounds read low; B-score at 10 µM; 310,000 tested, 0.92% active; AID 463111;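 active = B-score of the integrated calcium signal more than 4 SD below the library mean, with starting fluorescence not abnormally high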;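 also: negative B-score means reduced calcium response which marks RGS4 activation or potentiation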
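Assay system: Inducible-RGS4 HEK293 cells carrying M3 receptor | Schedule: Compound preincubation 20 min at room temperature before agonist | Signal: Kinetic calcium fluorescence imaging with Fluo4-AM dye, 2 µM | Read-out basis: B score from integrated fluorescence ratio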
RGS4 inh = inhibitors of human RGS4. B-score at 10 µM. 310,000 tested, 0.45% active. HEK293 M3R/RGS4 inducible, Fluo-4 calcium flux; active compounds read high; triggered by carbachol at its EC20. P49798;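 active = B-score, a plate-corrected calcium signal, over three deviations above library mean, with baseline fluorescence within five deviations of library mean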;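 also: RGS4 expression induced by doxycycline in cells with stable M3 receptor; B-score is computed from the integrated fluorescence ratio over baseline after carbachol; higher B-score means a larger calcium signal and so more RGS4 inhibition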
Target sequence (P49798 whole entry, looked up): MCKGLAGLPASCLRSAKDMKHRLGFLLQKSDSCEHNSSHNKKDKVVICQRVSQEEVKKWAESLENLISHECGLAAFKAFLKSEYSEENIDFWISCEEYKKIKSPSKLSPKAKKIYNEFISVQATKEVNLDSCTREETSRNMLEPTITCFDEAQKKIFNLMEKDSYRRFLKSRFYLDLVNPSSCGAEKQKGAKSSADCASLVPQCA
KCC2 mod = modulates chloride dependent transport by human KCC2 | Q9H2X9 | KCC2 cells, thallium flux FluoZin-2 fluorescence | B-score of Tl+ flux slope (higher = more flux/activation; lower = inhibition) at 10 µM | 190,000 tested, 2.2% active;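 active = thallium flux slope and its plate-corrected score both differing from the plate sample mean at a set confidence after two filtering rounds, in either direction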;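 also: slope of fluorescence scaled to starting intensity during 10 to 20 s after thallium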
MrgX1 agonist = agonists of human MrgX1 receptor. Q96LB2. MrgX1-HEK293 cells, Fluo-4 calcium fluorescence, agonist mode; active compounds read high. B-score at 10 µM. 310,000 tested, 0.44% active;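 active = calcium response B-score plate-corrected fluorescence ratio at least 3 library SD, with starting fluorescence B-score inside 5 SD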
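System: HEK293 cells stably expressing human MrgX1 receptor; Dosing: test compound in the initial addition of three; Schedule: overnight plating, then 30 min 37 °C plus 30 min room-temperature dye loading; Detection: kinetic calcium dye fluorescence, Fluo-4 NW; Controls: per-plate positive and negative controls for Z′ factor.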
RGS4 inh valid = RGS4 inhibitor validation; shares compounds with RGS4 inh; HEK293 M3R/RGS4, carbachol calcium Fluo-4 fluorescence; carbachol added at its EC20; 0 = buffer wells, 100 = carbachol control; calcium response, % at 10 µM; 1,700 tested, 65% active;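 active = duplicate-averaged calcium response above the buffer-only control mean plus 5 SD of those controls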;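 also: integrated fluorescence ratio F max minus min over baseline F0; higher response in RGS4-induced cells means RGS4 inhibition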
M3R Ca ctr = non-induced cell nonspecific activity of RGS4 inhibitors. activity (percent), % at 10 µM. shares compounds with RGS4 inh. 1,900 tested, 20% active. HEK293 M3R non-induced, carbachol calcium Fluo-4; submaximal (EC20) carbachol stimulus; buffer wells 0%, carbachol control wells 100%. AID 493000; call rule not given here;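 also: RGS4 induction absent so cells express M3R without RGS4; higher means more calcium signal and flags a non-specific hit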
M3R basal Ca ctr = signal in non-induced cells without carbachol, RGS4 inhibitor counter-screen; shares compounds with RGS4 inh; HEK293 M3R/RGS4 non-induced, Fluo-4 calcium, no carbachol; normalised: buffer wells 0%, carbachol wells 100%; calcium response (agonist-mode artifact), % at 10 µM; 1,900 tested, 22% active;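 active = duplicate-averaged calcium rise in uninduced cells above buffer wells' mean plus 5 SD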
* = called active by the depositor; i = inactive; / = not tested or not shown.

SMILES	MrgX1 antagonist	MrgX1 allo act	RGS4 act	RGS4 inh	KCC2 mod	MrgX1 agonist	RGS4 inh valid	M3R Ca ctr	M3R basal Ca ctr
Cc1ccc(N(Cc2cc3ccc(C)cc3[nH]c2=O)C(=O)c2ccco2)cc1	i	i	i	i	0.57	i	i	i	i
CC(=O)c1ccc(NC(=O)CSc2nnc3ccc(-c4ccccn4)nn23)cc1	i	i	i	i	/	i	/	/	/
CC(=O)Nc1ccc(S(=O)(=O)Nc2c(NC3CCCCC3)c3ccccc3oc2=O)cc1	i	i	i	i	/	i	/	/	/
Nn1c(=O)[nH]c2c([nH]c3ccccc32)c1=O	i	i	i	5.9*	0.23	i	i	i	i
O=C(CCN1CCOCC1)c1ccccc1	i	i	i	i	-0.23	i	i	36%*	23%*
NNC(=O)CSc1cccc2cccnc12	i	i	i	i	0	i	/	/	/
COc1ccc(N(CC(=O)NCC(C)C)S(=O)(=O)c2ccccc2)cc1	i	i	i	i	-0.0036	i	/	/	/
CCc1nnc(NS(=O)(=O)c2ccc(N=Cc3c(C)[nH]n(-c4ccc(C)c(C)c4)c3=O)cc2)s1	i	i	i	i	-0.4	i	i	i	i
O=C(NC1CCCC1)C(c1ccccn1)N(C(=O)c1csnn1)c1ccccc1Cl (centres undefined)	i	i	i	i	/	i	/	/	/
Cc1ccc2[nH]c(=O)c(C(c3nnnn3C(C)(C)C)N(Cc3ccco3)CC3CCCO3)cc2c1 (centres undefined)	i	i	i	i	-0.13	i	i	i	i
COc1ccc(N2CC(C(=O)N/N=C/c3ccc(C)cc3)CC2=O)cc1 (centres undefined)	i	i	i	i	/	i	/	/	/
Cc1cccc2sc(NNC(=O)c3ccc(S(=O)(=O)N4CC(C)CC(C)C4)cc3)nc12 (centres undefined)	i	i	i	6.5*	-0.26	i	10%*	i	i
COc1cc(/C=C/[N+](=O)[O-])ccc1OCc1cccc(C(=O)O)c1	/	/	i	72*	-2.8	/	174%*	57%*	8.0%*
CC1CCCN(C(=O)C(=O)c2cn(CC(=O)N3CCCCCC3)c3ccccc23)C1 (centres undefined)	i	i	i	i	/	i	/	/	/
OCCN(CCO)c1ccc(C(c2ccccc2Cl)c2ccc(N(CCO)CCO)cc2Cl)c(Cl)c1	i	i	i	i	0.35	i	i	i	15%*
Cc1nnc(N2CCC(C(=O)N3CCCCC3)CC2)c2nn(-c3ccc(Cl)cc3)c(C)c12	i	i	i	i	/	i	/	/	/
Cc1ccc(CSCc2ccc(C(=O)O)o2)cc1	i	i	i	5*	/	i	i	i	i
CSc1cccc(N=C2C(=O)Nc3ccccc32)c1	i	i	i	16*	/	32*	24%*	i	7.5%*
N#Cc1c(-c2ccccc2Cl)noc1/C=C/Nc1ccc(C(=O)O)cc1	i	i	i	i	-2.4	i	/	i	i
COc1ccc(Nc2cc(C)nc(N)n2)cc1	i	i	i	i	-0.029	i	/	/	/
NC(=O)c1nsc(C(=O)N(c2cccc(F)c2)C(C(=O)NCC2CCCO2)c2ccc3ncccc3c2)c1N (centres undefined)	i	i	i	i	/	i	/	/	/
COC(=O)CC1(C(=O)OC)Oc2ccccc2C(=O)N1c1ccc(F)cc1F (centres undefined)	i	i	i	i	/	i	/	/	/
Cc1cc(NCc2ccccn2)n2ncc(-c3ccc(Cl)cc3)c2n1	i	i	i	i	0.71	i	/	/	/
CCOc1ccc(C(=O)Nc2nnc(NC(=S)Nc3ccccc3)s2)cc1	i	i	i	4.9*	0.22	i	10%*	i	i
O=c1c2ccccc2nc2c3ccccc3c(NCc3ccco3)nn12	i	i	i	4.9*	-0.47	i	i	i	i
SMILES	MrgX1 antagonist	MrgX1 allo act	RGS4 act	RGS4 inh	KCC2 mod	MrgX1 agonist	RGS4 inh valid	M3R Ca ctr	M3R basal Ca ctr
CCOc1ccc(-c2csc(NC(=O)c3ccco3)n2)cc1	i	i	i	5*	/	i	5.0%*	i	i
Cc1ccc(O)c(NC(=O)c2noc3c2CCc2ccccc2-3)c1	i	i	i	i	0.03	i	/	/	/
COC(=O)C1(C(F)(F)F)C2C=CC(C2)N1S(=O)(=O)c1ccc(C)cc1 (centres undefined)	i	i	i	i	/	i	/	/	/
Oc1ccc2ccccc2c1N=Nc1ccccn1	i	i	i	i	3	i	/	/	/
Cc1cc2cc(C)c(NCCNC(=O)c3ccccc3)nc2cc1C	i	i	i	i	0.3	i	i	i	i
CC(=O)Nc1cccc(NC(=O)CSc2ncc(C(=O)Nc3ccc(F)cc3)c(=O)n2C)c1	i	i	i	i	/	i	i	i	i
Cc1cc(N2CCN(c3ccccc3Cl)CC2)n2cc(-c3ccccc3)nc2n1	i	i	i	6*	-0.42	i	28%*	i	i
CC(C)(C)c1cc(OC(=O)C2CCCC2)ccc1O	i	i	i	i	/	i	/	/	/
CCC(c1nnnn1Cc1ccco1)N(Cc1cc2cc(C)cc(C)c2[nH]c1=O)CC1CCCO1 (centres undefined)	i	i	i	5.8*	-0.36	i	i	i	i
CCn1c(SCC(=O)Nc2ccc3c(c2)OCCO3)nnc1C1CC1	i	i	i	i	/	i	/	/	/
N#Cc1c(NC(=O)CSc2ncn[nH]2)sc2c1CCCCC2	i	i	i	i	-2	i	/	i	i
Cc1cccc(C(=O)Nc2ccc3c(c2)ncn3C)c1	i	i	i	i	/	i	/	/	/

Source: PubChem BioAssay (several laboratories)
